ChEMBL document CHEMBL4330069, “Boosting the efficacy of anti-MRSA β-lactam antibiotics via an easily accessible, non-cytotoxic and orally bioavailable FtsZ inhibitor” (Eur J Med Chem, 2019)
≈ marks a conversion by molar mass, not a printed value.

Legend:
Type in all cases: functional
Staphylococcus aureus [1] = test: Synergistic antibacterial activity against multidrug-resistant Staphylococcus aureus isolate 2973 assessed as fractional Inhibitory concentration index in presence of cefuroxime by broth microdilution assay
Staphylococcus aureus [2] = test: Synergistic antibacterial activity against multidrug-resistant Staphylococcus aureus isolate 1749 assessed as fractional Inhibitory concentration index in presence of cloxacillin by broth microdilution assay
Outline: (§1)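 CLSI broth microdilution run on clinical MRSA isolates with each β-lactam alone, the test agent alone, and the two combined; agents dissolved in DMSO. Growth inhibition was read by eye. FIC index = FIC(compound) + FIC(β-lactam), where each FIC is the MIC in combination divided by the MIC alone. An index ≤0.5 was taken as synergy.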

Staphylococcus aureus [3] = test: Synergistic antibacterial activity against multidrug-resistant Staphylococcus aureus isolate 417 in presence of cloxacillin by broth microdilution assay
Staphylococcus aureus [4] = test: Antibacterial activity against multidrug-resistant Staphylococcus aureus isolate 2895 by broth microdilution assay
Outline: (§2)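 Broth microdilution MIC per CLSI guidelines against clinical MRSA isolates, for β-lactams and test compound alone and in combination. Compounds were dissolved in DMSO. Growth was read by eye, in duplicate. FIC index = FIC(compound) + FIC(drug); synergy defined as FIC index ≤0.5.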

Staphylococcus aureus [5] = test: Synergistic antibacterial activity against multidrug-resistant Staphylococcus aureus isolate 85 assessed as fractional Inhibitory concentration index in presence of meropenem by broth microdilution assay
Staphylococcus aureus [6] = test: Synergistic antibacterial activity against multidrug-resistant Staphylococcus aureus isolate 256 in presence of cefuroxime by broth microdilution assay
Outline: (§3)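 CLSI broth microdilution on clinical MRSA isolates. MICs were measured for the β-lactam alone, the test agent alone and the two combined. Compounds were dissolved in DMSO, and growth inhibition was scored by eye. FIC index is the sum, over both agents, of MIC in combination divided by MIC alone. An FIC index ≤0.5 was taken as synergy.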

Staphylococcus aureus [7] = test: Synergistic antibacterial activity against multidrug-resistant Staphylococcus aureus isolate 1449 in presence of amoxicillin by broth microdilution assay
Outline: (§4)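 Clinical MRSA isolate panel; compound and β-lactam tested alone and in combination by CLSI broth microdilution, compounds dissolved in DMSO, growth inhibition scored by eye, run in duplicate. FIC index = FIC(compound) + FIC(drug), each the MIC in combination divided by the MIC alone; an index ≤ 0.5 was called synergy.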

Staphylococcus aureus [8] = test: Synergistic antibacterial activity against multidrug-resistant Staphylococcus aureus isolate 3267 assessed as fractional Inhibitory concentration index in presence of meropenem by broth microdilution assay
Staphylococcus aureus [9] = test: Synergistic antibacterial activity against multidrug-resistant Staphylococcus aureus isolate 3332 in presence of amoxicillin by broth microdilution assay; outline: as §3
Staphylococcus aureus [10] = test: Synergistic antibacterial activity against multidrug-resistant Staphylococcus aureus isolate 1344 in presence of amoxicillin by broth microdilution assay; outline: as §4
Staphylococcus aureus [11] = test: Synergistic antibacterial activity against multidrug-resistant Staphylococcus aureus isolate 3580 assessed as fractional Inhibitory concentration index in presence of methicillin by broth microdilution assay
Staphylococcus aureus [12] = test: Synergistic antibacterial activity against multidrug-resistant Staphylococcus aureus isolate 2901 in presence of cloxacillin by broth microdilution assay; outline: as §3
Staphylococcus aureus [13] = test: Synergistic antibacterial activity against multidrug-resistant Staphylococcus aureus isolate 1344 assessed as fractional Inhibitory concentration index in presence of cefuroxime by broth microdilution assay; outline: as §1
Staphylococcus aureus [14] = test: Synergistic antibacterial activity against multidrug-resistant Staphylococcus aureus isolate 2901 assessed as fractional Inhibitory concentration index in presence of cefuroxime by broth microdilution assay
Staphylococcus aureus [15] = test: Synergistic antibacterial activity against multidrug-resistant Staphylococcus aureus isolate 254 assessed as fractional Inhibitory concentration index in presence of amoxicillin by broth microdilution assay
Staphylococcus aureus [16] = test: Synergistic antibacterial activity against multidrug-resistant Staphylococcus aureus isolate 774 in presence of meropenem by broth microdilution assay
Staphylococcus aureus [17] = test: Antibacterial activity against Staphylococcus aureus ATCC 29213 harboring FtsZ 64 mutation after 20 hrs; conditions: ATCC 29213, 20 h
Outline: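 Broth microdilution MIC per CLSI guidelines, compounds dissolved in DMSO. Resistant mutants were selected by serial passage of ATCC 29213 in LB at 37 °C with shaking at 250 rpm. Each 20 h culture started at half the MIC, and the concentration was doubled at each transfer. Growth inhibition was read by eye, in duplicate.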

Staphylococcus aureus [18] = test: Synergistic antibacterial activity against multidrug-resistant Staphylococcus aureus isolate 2895 assessed as fractional Inhibitory concentration index in presence of amoxicillin by broth microdilution assay
Staphylococcus aureus [19] = test: Antibacterial activity against multidrug-resistant Staphylococcus aureus isolate 358 by broth microdilution assay; outline: as §2
Staphylococcus aureus [20] = test: Synergistic antibacterial activity against multidrug-resistant Staphylococcus aureus isolate 2895 assessed as fractional Inhibitory concentration index in presence of cefuroxime by broth microdilution assay
Staphylococcus aureus [21] = test: Synergistic antibacterial activity against multidrug-resistant Staphylococcus aureus isolate 2973 in presence of methicillin by broth microdilution assay; outline: as §3
Staphylococcus aureus [22] = test: Synergistic antibacterial activity against multidrug-resistant Staphylococcus aureus isolate 2728 assessed as fractional Inhibitory concentration index in presence of meropenem by broth microdilution assay

With CCCCCCCCCNc1ccc(F)c(C(N)=O)c1F the “fractional inhibitory concentration index (FICI)” value (Staphylococcus aureus [1]) was 0.5, the “fractional inhibitory concentration index (FICI)” value (Staphylococcus aureus [2]) was 1.3 and the MIC (Staphylococcus aureus [3]) was 2 µg/mL. The MIC (Staphylococcus aureus [4]) was 16 µg/mL (≈ 53.6 µM), the “fractional inhibitory concentration index (FICI)” value (Staphylococcus aureus [5]) was 4 and the MIC (Staphylococcus aureus [6]) was 2 µg/mL. The MIC (Staphylococcus aureus [7]) was 0.5 µg/mL, the “fractional inhibitory concentration index (FICI)” value (Staphylococcus aureus [8]) was 4 and the MIC (Staphylococcus aureus [9]) was 8 µg/mL. For the same compound, the MIC (Staphylococcus aureus [10]) was 16 µg/mL, the “fractional inhibitory concentration index (FICI)” value (Staphylococcus aureus [11]) was 0.2 and the MIC (Staphylococcus aureus [12]) was 0.5 µg/mL. For the same compound, the “fractional inhibitory concentration index (FICI)” value (Staphylococcus aureus [13]) was 0.3, the “fractional inhibitory concentration index (FICI)” value (Staphylococcus aureus [14]) was 0.1 and the “fractional inhibitory concentration index (FICI)” value (Staphylococcus aureus [15]) was 0.6. For the same compound, the MIC (Staphylococcus aureus [16]) was 4 µg/mL, the MIC (Staphylococcus aureus [17]) was 64 µg/mL (≈ 214 µM) and the “fractional inhibitory concentration index (FICI)” value (Staphylococcus aureus [18]) was 1.1. The MIC (Staphylococcus aureus [19]) was 16 µg/mL (≈ 53.6 µM), the “fractional inhibitory concentration index (FICI)” value (Staphylococcus aureus [20]) was 0.3 and the MIC (Staphylococcus aureus [21]) was 4 µg/mL. For the same compound, the “fractional inhibitory concentration index (FICI)” value (Staphylococcus aureus [22]) was 2.
